Published values from different studies.
Protocols differ between the studies behind these lines.
Target: Maternal embryonic leucine zipper kinase (MELK, Homo sapiens, UniProt Q14680)

FC(F)c1nc2ccccc2n1-c1nc(N2CCOCC2)nc(N2CCOCC2)n1 — remaining activity (enzyme activity, inhibitor; 10 µM): 91%
COc1cc2ncnc(Nc3ccc(F)c(Cl)c3)c2cc1OCCCN1CCOCC1 — remaining signal (cell-free assay; 0.5 µM): 77.7%
CCN1CCN(Cc2ccc(NC(=O)c3ccc(C)c(/C=C/c4cnc5[nH]ccc5c4OC)c3)cc2C(F)(F)F)CC1 — inhibition (target engagement in cells, inhibitor, chemoproteomics; A-375; 50 nM): -10.4%
CC(C)(C)c1nc2c(s1)c1nc(N)ncc1c1ccc(NS(=O)(=O)c3c(F)cccc3F)c(F)c12 — remaining activity (enzyme activity, inhibitor, radiometric; 1 µM): 41%
CN1CC(Oc2cnc(C#N)cc2-c2ccn3nc(NC(=O)C4CC4)cc3c2)C1 — inhibition (enzyme activity, inhibitor; 1 µM): 10%
CNC(=O)c1cc(Oc2ccc(NC(=O)Nc3ccc(Cl)c(C(F)(F)F)c3)cc2)ccn1 — inhibition (enzyme activity, inhibitor; 10 µM): 13%
FC(F)(F)Oc1cccc(-c2cnc3ccc(-c4ccncc4)nn23)c1 — activity vs control (enzyme activity, inhibitor, radiometric; 1 µM): 84%
C[C@H](NC(=O)c1cnc2n1[C@](C)(Cc1ccc(C#N)cc1)C(=O)N2c1cc(Cl)c(F)c(Cl)c1)C(=O)NC1(c2ccccn2)CC1 — remaining binding (cell-free assay, competition with immobilised ligand; 1 µM): 86%
COc1cc(Nc2cnc(C#N)c(O[C@H](C)CN(C)C)n2)ncc1-c1cnn(C)c1 — remaining activity (enzyme activity, inhibitor, radiometric; 10 µM): 62%
CC(=O)Nc1c(C(C)=O)c(=O)n(C)c2nc(-c3ccc(Cl)cc3Cl)c(-c3ccc(Cl)cc3)cc12 — remaining binding (cell-free assay, competition with immobilised ligand; 1 µM): 100%
COc1cc2ncnc(Nc3ccc(Oc4ccccc4)c(C)c3C)c2cc1OC — inhibition (enzyme activity, inhibitor; 1 µM): 10%
C[C@@H](c1cccc(C#N)c1)n1cc(Cl)cc(C(N)=O)c1=N — remaining binding (cell-free assay, competition with immobilised ligand; 1 µM): 78%
O=C1NC(=O)c2cc(Nc3ccc(F)cc3)c(Nc3ccc(F)cc3)cc21 — remaining signal (cell-free assay; 0.5 µM): 92%
Cc1ccc(Nc2nccc(N(C)c3ccc4c(C)n(C)nc4c3)n2)cc1S(N)(=O)=O — inhibition (enzyme activity, inhibitor; 10 µM): 16%
COc1cc(Cl)c(C(=O)N[C@@H](CN[C@H]2CC[C@@H](N)CC2)Cc2ccc(C#N)cc2)cc1-c1ccc(CN[C@H](C)c2ccc(C)cc2)o1 — remaining activity (enzyme activity, inhibitor; 1 µM): 98%
CN(C)C(=O)Cn1cc(-c2nc([C@@](C)(c3ccc(-c4cnc(N)nc4)cc3)C3CC3)no2)cn1 — remaining binding (cell-free assay, competition with immobilised ligand; 1 µM): 87%
Cc1ncc([N+](=O)[O-])n1C(=NO)c1ccccc1C(F)(F)F — inhibition (enzyme activity, inhibitor; 10 µM): 13.9%
CCN(CC)CCNC(=O)c1c(C)[nH]c(/C=C2\C(=O)Nc3ccc(F)cc32)c1C — inhibition (enzyme activity, inhibitor; 0.3 µM): 53%
N#CCCc1ccc2c(c1)-c1[nH]c3ccc([N+](=O)[O-])cc3c1CC(=O)N2 — remaining signal (cell-free assay; 0.5 µM): 88.6%
CN(c1ncccc1CNc1nc(Nc2ccc3c(c2)CC(=O)N3)ncc1C(F)(F)F)S(C)(=O)=O — inhibition (enzyme activity, inhibitor; 1 µM): 90.4%
COc1cc(-c2cn(C3CCc4c(F)cccc4N(CC(F)(F)F)C3=O)nn2)ccc1-n1cnc(C)c1 (centres unmarked) — remaining binding (cell-free assay, competition with immobilised ligand; 1 µM): 100%
Cc1ccc(C(=O)Nc2ccc(CN3CCN(C)CC3)c(C(F)(F)F)c2)cc1C#Cc1cnc2cccnn12 — remaining activity (enzyme activity, inhibitor; 23.5 nM): 61%
Nc1nc(NC2CCCCC2)sc1C(=O)c1ccccc1 — remaining activity (enzyme activity, inhibitor; 10 µM): 70%
O=C(Nc1cnn(-c2csc(C(=O)NC3COC3)c2)c1)Nc1c(F)cccc1Cl — remaining activity (enzyme activity, inhibitor; 5 µM): 61.4%
Cc1cc(NC(=O)c2cccc3cc(-c4cccc5[nH]nc(N)c45)ccc23)ccc1F — activity vs control (enzyme activity, inhibitor; 0.1 µM): 93%
COc1cc(/C=C/C(=O)CC(=O)/C=C/c2ccc(O)c(OC)c2)ccc1O — activity vs control (enzyme activity, inhibitor; 1 µM): 74%
CCS(=O)(=O)c1cc2cc(C[C@@](O)(CC(C)(C)c3ccc(F)cc3C(N)=O)C(F)(F)F)[nH]c2cn1 — remaining binding (cell-free assay, competition with immobilised ligand; 1 µM): 100%
COc1cc2c(Nc3ccc(Br)cc3F)ncnc2cc1OCC1CCN(C)CC1 — remaining signal (cell-free assay; 0.5 µM): 94.4%
CN(C)CC#Cc1ccc(OCCCc2sc(N3CCc4cccc(C(=O)Nc5nc6ccccc6s5)c4C3)nc2C(=O)O)c(F)c1 — remaining binding (cell-free assay, competition with immobilised ligand; 1 µM): 78%
Cc1ccc(NC(=O)c2ccc(C)c(C(F)(F)F)c2)cc1C#Cc1nn(C2CCC(O)CC2)c2ncnc(N)c12 (centres unmarked) — remaining signal (cell-free assay; 10 µM): 23%
Cc1sc(C(=O)NC2COC2)cc1-n1cc(NC(=O)Nc2c(F)cccc2Cl)cn1 — remaining activity (enzyme activity, inhibitor; 10 µM): 103%
CCOC(=O)c1cc2cc(-c3cc(C(=O)NCc4ccc(C(=O)O)cc4)nn3C)ccc2[nH]1 — remaining binding (cell-free assay, competition with immobilised ligand; 0.1 µM): 100%
